Consider 21 molecules from ChEMBL document CHEMBL5230149, “Discovery of novel ketoxime ether derivatives with potent FXR agonistic activity, oral effectiveness and high liver/blood ratio” (Bioorg Med Chem, 2021).

In one data set the target is T1, Bile acid receptor (Homo sapiens, UniProt Q96RI1).
T1 sequence (Q96RI1 whole entry): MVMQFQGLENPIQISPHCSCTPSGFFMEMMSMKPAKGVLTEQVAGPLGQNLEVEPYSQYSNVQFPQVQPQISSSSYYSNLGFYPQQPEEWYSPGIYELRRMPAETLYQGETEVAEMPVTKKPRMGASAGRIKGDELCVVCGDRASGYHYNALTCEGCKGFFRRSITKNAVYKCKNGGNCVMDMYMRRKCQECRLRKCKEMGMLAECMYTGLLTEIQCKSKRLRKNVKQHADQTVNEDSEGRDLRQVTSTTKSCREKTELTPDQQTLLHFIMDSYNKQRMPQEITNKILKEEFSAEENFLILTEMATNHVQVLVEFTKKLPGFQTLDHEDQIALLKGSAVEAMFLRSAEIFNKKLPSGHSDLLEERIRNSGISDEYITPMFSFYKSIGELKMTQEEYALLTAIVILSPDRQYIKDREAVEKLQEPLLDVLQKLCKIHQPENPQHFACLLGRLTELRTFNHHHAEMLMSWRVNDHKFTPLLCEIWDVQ
Kind of data set: Agonist activity at human FXR expressed in human Huh-7 cells co-transfected with FXRE-Luc reporter plasmid assessed as receptor transactivation incubated for 16 hrs by luciferase reporter gene assay. The class given is cell-based. (Reporter assays use an easily measured gene product as a stand-in for the process of interest.)

The target in data set [1] is T2, G-protein coupled bile acid receptor 1 (Homo sapiens, UniProt Q8TDU6).
T2 sequence (Q8TDU6 whole entry): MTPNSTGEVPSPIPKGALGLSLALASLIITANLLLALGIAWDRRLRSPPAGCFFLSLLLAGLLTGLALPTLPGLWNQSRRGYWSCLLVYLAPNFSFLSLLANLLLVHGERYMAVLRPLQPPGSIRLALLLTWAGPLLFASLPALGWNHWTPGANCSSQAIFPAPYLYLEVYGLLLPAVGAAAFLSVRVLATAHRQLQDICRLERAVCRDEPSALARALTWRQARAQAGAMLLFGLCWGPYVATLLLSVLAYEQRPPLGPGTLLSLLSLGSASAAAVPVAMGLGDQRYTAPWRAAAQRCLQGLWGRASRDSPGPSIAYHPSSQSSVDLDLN
Kind of data set: Agonist activity at human TGR5 expressed in HEK293 cells co-transfected with CRE-Luc reporter plasmid assessed as receptor transactivation incubated for 5.5 hrs by luciferase reporter gene assay. Type of data set: cell-based.

Data set [2] deals with T3, Bile acid receptor (Mus musculus) (UniProt Q60641).
T3 sequence (whole entry): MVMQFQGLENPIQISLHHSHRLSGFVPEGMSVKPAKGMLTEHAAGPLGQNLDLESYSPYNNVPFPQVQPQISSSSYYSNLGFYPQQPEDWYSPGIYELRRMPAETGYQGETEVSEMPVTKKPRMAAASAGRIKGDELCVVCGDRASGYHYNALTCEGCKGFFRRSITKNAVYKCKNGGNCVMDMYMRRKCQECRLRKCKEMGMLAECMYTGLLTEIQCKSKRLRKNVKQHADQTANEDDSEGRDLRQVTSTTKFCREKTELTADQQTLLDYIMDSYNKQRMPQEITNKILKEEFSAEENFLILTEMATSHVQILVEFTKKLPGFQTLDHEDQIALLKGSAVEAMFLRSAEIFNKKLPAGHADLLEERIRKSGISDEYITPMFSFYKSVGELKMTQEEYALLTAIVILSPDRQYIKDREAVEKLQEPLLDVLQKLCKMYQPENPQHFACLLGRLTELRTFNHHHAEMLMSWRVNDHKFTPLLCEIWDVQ
Kind of data set: Agonist activity at FXR in C57BL/6J mouse hepatocytes assessed as upregulation of BSEP mRNA expression at 0.4 to 10 uM incubated for 24 hrs by qRT-PCR analysis. The class given is cell-based. To be noted: Hepatocyte, filed as agonist, dose 0.4-10 µM. In a few lines:
(§1)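 Hepatocytes isolated from overnight-fasted male C57BL/6J mice (8–12 weeks), allowed 4 h to adhere, then given vehicle (0.5% DMSO) or compound at 0.4, 2 and 10 μM for 24 h. TRIzol RNA extraction, then qRT-PCR with GAPDH normalization by ΔΔCt. Values are expressed as fold over vehicle (mean ± S.E.M, n = 3).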
(Quantitative PCR measures a nucleic acid by following its amplification.)

Data set [3] addresses T3, Bile acid receptor (Mus musculus). Kind of data set: In vivo agonist activity at FXR in C57BL/6J mouse assessed as downregulation of CYP7A1 mRNA expression in liver at 10 mg/kg, po measured after 6 hrs by qRT-PCR analysis. The class given is functional, organism-based. A digest of the protocol: (§2)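 Male C57BL/6J mice (7–8 weeks) were fasted 3 h, then dosed orally once in 0.25% CMC-Na (wt/vol) vehicle. Sacrificed 6 h post-dose; liver snap-frozen at -80 °C. TRIzol RNA extraction and qRT-PCR with GAPDH normalization (ΔΔCt). Results are fold over vehicle group (mean ± S.E.M, n = 6).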

Data set [4] shares this target. Nature of the data set: Agonist activity at FXR in C57BL/6J mouse hepatocytes assessed as upregulation of SHP mRNA expression incubated for 24 hrs by qRT-PCR analysis. The class given is cell-based. The conditions noted are these: Hepatocyte, filed as agonist, dose 0.4-10 µM. A digest of the protocol: as §1
For data set [5] the target is unchanged. Kind of data set: In vivo agonist activity at FXR in C57BL/6J mouse assessed as downregulation of CYP8B1 mRNA expression in liver at 10 mg/kg, po measured after 6 hrs by qRT-PCR analysis. The class given is functional, organism-based. A digest of the protocol:
as §2

Data set [6] is described as follows: Plasma concentration in ICR mouse at 15 mg/kg, po measured after 4 hrs by LC-MS/MS analysis. Type of data set: ADME, organism-based. In a few lines: (§3)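 Overnight-fasted male ICR mice (n = 3 per time point) received single oral 15 mg/kg and were refed 2 h later. Blood and liver were taken at 1.5, 4 and 8 h. Serum (10 µL) was precipitated with 100 µL methanol/acetonitrile (1:1). Liver was homogenized in ten times its weight of the same solvent. Supernatants were diluted 1:1 in ACN/H₂O and analyzed by LC-MS/MS. The ratio is liver conc (ng/g) over plasma conc (ng/mL).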

Data set [7] is described as follows: Plasma concentration in ICR mouse at 15 mg/kg, po measured after 1.5 hrs by LC-MS/MS analysis. Type of data set: ADME, organism-based. In a few lines:
as §3

A short description of data set [8]: Drug uptake in ICR mouse liver at 15 mg/kg, po measured after 1.5 hrs by LC-MS/MS analysis. The class given is ADME, organism-based. To be noted: read-out: Drug uptake. In a few lines: as §3
Data set [9] in a line: Plasma concentration in ICR mouse at 15 mg/kg, po measured after 8 hrs by LC-MS/MS analysis. Type of data set: ADME, organism-based. In a few lines:
as §3

Data set [10] deals with T4, TGR5 (G-protein coupled bile acid receptor 1) (Homo sapiens, UniProt Q8TDU6).
T4 sequence (Q8TDU6 whole entry): T2 sequence (Q8TDU6 whole entry)
Nature of the data set: Agonist activity at human TGR5 expressed in HEK293 cells co-transfected with CRE-Luc reporter plasmid assessed as receptor transactivation incubated for 5.5 hrs by luciferase reporter gene assay relative to OCA. Type of data set: cell-based. To be noted: read-out: Efficacy.

A short description of data set [11]: Drug uptake in ICR mouse liver at 15 mg/kg, po measured after 4 hrs by LC-MS/MS analysis. The class given is ADME, organism-based. The conditions noted are these: read-out: Drug uptake. In a few lines: as §3
Data set [12] in a line: Drug uptake in ICR mouse liver at 15 mg/kg, po measured after 8 hrs by LC-MS/MS analysis. Type of data set: ADME, organism-based. The conditions noted are these: read-out: Drug uptake. In a few lines:
as §3

The target in data set [13] is T3, Bile acid receptor (Mus musculus). Kind of data set: In vivo agonist activity at FXR in C57BL/6J mouse assessed as downregulation of CYP8B1 mRNA expression in liver at 30 mg/kg, po measured after 6 hrs by qRT-PCR analysis. The class given is functional, organism-based. In a few lines: (§4)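 Male C57BL/6J mice (7–8 weeks) fasted 3 h, then given a single oral dose; vehicle 0.25% CMC-Na (wt/vol). Killed 6 h post-dose; liver snap-frozen, stored at -80 °C. TRIzol RNA extraction, qRT-PCR, normalised to GAPDH by ΔΔCt. Values given as fold of vehicle group, mean ± SEM, n = 6.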

For data set [14] the target is unchanged. Nature of the data set: In vivo agonist activity at FXR in C57BL/6J mouse assessed as downregulation of CYP7A1 mRNA expression in liver at 30 mg/kg, po measured after 6 hrs by qRT-PCR analysis. The class given is functional, organism-based. In a few lines: as §4

Structures are written as SMILES. pEC50: −log10 of the molar value. Calls of active or inactive are those of the source. No cut-off for these calls is given here.

Broadly, the pEC50 is −log10 of the EC50, conventionally taken in molar units. Turning to `C/C(=N\OCc1cc(C)cc(C(=O)O)c1)c1ccc(OCc2c(-c3ccccc3OC(F)(F)F)noc2C2CC2)c(C)c1`, the negative logarithm of the EC50 (pEC50) on Bile acid receptor is 6.28.

For the molecule `C/C(=N\OCc1cccc(C(=O)O)c1)c1ccc(OCc2c(-c3ccccc3OC(F)(F)F)noc2C2CC2)cc1Cl`, the pEC50 at Bile acid receptor was 6.97.

Regarding `C/C(=N\OCc1ccc(C(=O)O)o1)c1ccc(OCc2c(-c3c(Cl)cccc3Cl)noc2C2CC2)cc1Cl`, the negative-log EC50 (pEC50) on Bile acid receptor is 7.30.

Consider `C/C(=N\OCc1cncc(C(=O)O)c1)c1ccc(OCc2c(-c3ccccc3OC(F)(F)F)noc2C2CC2)c(F)c1`, for which the negative-log EC50 (pEC50) on Bile acid receptor is 6.14.

For the molecule `C/C(=N\OCc1cc(C)cc(C(=O)O)c1)c1ccc(OCc2c(-c3ccccc3OC(F)(F)F)noc2C2CC2)cc1Cl`, on Bile acid receptor, the pEC50 is 6.80.

On to `C/C(=N\OCc1cccc(C(=O)O)c1)c1ccc(OCc2c(-c3c(Cl)cccc3Cl)noc2C2CC2)cc1Br`, for which the pEC50 at Bile acid receptor was 7.43.

As for `C/C(=N\OCc1ccccc1C(=O)O)c1ccc(OCc2c(-c3c(Cl)cccc3Cl)noc2C2CC2)cc1Cl`, the pEC50 on Bile acid receptor is 7.12.

On to `C/C(=N\OCc1ccc(C(=O)O)cc1)c1ccc(OCc2c(-c3c(Cl)cccc3Cl)noc2C2CC2)cc1Cl`, for which the pEC50 at Bile acid receptor was 6.87.

With `C/C(=N\OCc1cccc(C(=O)O)c1)c1ccc(OCc2c(-c3c(Cl)cccc3Cl)noc2C2CC2)cc1Cl`, the negative-log EC50 (pEC50) on Bile acid receptor was 7.32.

Regarding `C/C(=N\OCc1cc(C(=O)O)ccc1C#N)c1ccc(OCc2c(-c3ccccc3OC(F)(F)F)noc2C2CC2)c(C)c1`, the pEC50 at Bile acid receptor was 6.36.

As to `C/C(=N\OCc1cc(C(=O)O)ccc1C#N)c1ccc(OCc2c(-c3ccccc3OC(F)(F)F)noc2C2CC2)cc1Cl`, the negative-log EC50 (pEC50) in data set [1] was less than 4.00. Moreover, the result in data set [2], in [3] and in data set [5] was Active. Moreover, the Activity entry in data set [4] was “Dose-Dependent Effect”. Moreover, the concentration at 4 h worked out at 0.0452 µg/mL in [6] and 3580 ng/g in [11]. Further, the concentration at 1.5 h in [7] was determined as 0.0567 µg/mL; in [8], 4340 ng/g. For the same molecule, the concentration at 8 h turned out to be 0.0084 µg/mL in data set [9] and 941 ng/g in data set [12]. For the same molecule, the Emax at 5.5 h in data set [10] is 0.6%.

On to `C/C(=N\OCc1cncc(C(=O)O)c1)c1ccc(OCc2c(-c3ccccc3OC(F)(F)F)noc2C2CC2)cc1Cl`, for which the pEC50 on Bile acid receptor was 7.26.

Turning to `CC[C@H]1[C@@H](O)[C@@H]2[C@H](CC[C@]3(C)[C@@H]([C@H](C)CCC(=O)O)CC[C@@H]23)[C@@]2(C)CC[C@@H](O)C[C@@H]12`, the result in data set [2], in [13] and in [14] was Active. Besides, in data set [4], the Activity entry was “Dose-Dependent Effect”.

As for `C/C(=N\OCc1cc(C)cc(C(=O)O)c1)c1ccc(OCc2c(-c3ccccc3OC(F)(F)F)noc2C2CC2)c(F)c1`, on Bile acid receptor, the negative-log EC50 (pEC50) was 5.87.

As for `C/C(=N\OCc1cc(C(=O)O)ccc1C#N)c1ccc(OCc2c(-c3ccccc3OC(F)(F)F)noc2C2CC2)c(F)c1`, the pEC50 on Bile acid receptor is 6.46.

`C/C(=N\OCc1cncc(C(=O)O)c1)c1ccc(OCc2c(-c3c(Cl)cccc3Cl)noc2C2CC2)cc1Cl`: the negative-log EC50 (pEC50) on Bile acid receptor was 7.19.

For `C/C(=N\OCc1ccc(C(=O)O)o1)c1ccc(OCc2c(-c3c(Cl)cccc3Cl)noc2C2CC2)cn1`, the pEC50 at Bile acid receptor is 5.86.

Turning to `C/C(=N\OCc1cccc(C(=O)O)c1)c1ccc(OCc2c(-c3c(Cl)cccc3Cl)noc2C2CC2)cn1`, on Bile acid receptor, the pEC50 is 6.63.

With `COc1cc(/C(C)=N/OCc2cc(C)cc(C(=O)O)c2)ccc1OCc1c(-c2ccccc2OC(F)(F)F)noc1C1CC1`, the negative-log EC50 (pEC50) on Bile acid receptor was less than 5.73.

In the case of `C/C(=N\OCc1cncc(C(=O)O)c1)c1ccc(OCc2c(-c3ccccc3OC(F)(F)F)noc2C2CC2)c(C)c1`, the pEC50 on Bile acid receptor is 5.74.

Consider `C/C(=N\OCc1cccc(C(=O)O)c1)c1ccc(OCc2c(-c3c(Cl)cccc3Cl)noc2C2CC2)c(Cl)c1`, for which the pEC50 at Bile acid receptor was 6.59.
